One assay addresses Translocator protein (Rattus norvegicus, UniProt P16257). In words: Displacement of [3H]PK11195 from TSPO receptor in rat kidney membranes. It counts as cell membranes, Membrane. (Loss of bound radioactivity is the signal in a displacement assay; it reports binding, not function.)
The species entered for a further assay is Rattus norvegicus. Kind of assay: Displacement of [3H]Ro15-1788 from CBR in rat cerebral cortex at 10 uM. The format is tissue-based. In short, it runs like this: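 Rat cerebral cortex membranes were washed free of endogenous GABA, then incubated with 0.4 nM [3H]Ro15-1788 for 90 min at 0 °C in 50 mM Tris-citrate pH 7.4. Compound was present at 10 μM and the result given as % inhibition of binding.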

The nature of assay [1]: Antiproliferative activity against human U87MG cells assessed as cell viability at 1000 times Ki after 24 hrs by MTS assay relative to untreated control. It counts as functional, U-87MG ATCC. In short, it runs like this: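 U87MG cells grown in RPMI with 10% FBS, glutamine, antibiotics and non-essential amino acids at 37 °C. […] MTS colorimetric read-out, expressed as % of DMSO-treated control (100%). Triplicate wells, 3 experiments, mean ± SEM.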
On the technique in general: Tetrazolium assays rely on reduction of a dye to a coloured formazan, in cell work by metabolically active cells.

The subject of assay [2] is U-87MG ATCC. In words: Antiproliferative activity against human U87MG cells assessed as reduction in cell viability at 30 times Ki after 48 hrs by trypan blue exclusion assay.
For assay [3], the system named is U-87MG ATCC. Kind of assay: Antiproliferative activity against human U87MG cells assessed as reduction in cell viability at 30 times Ki after 24 hrs by trypan blue exclusion assay.
In assay [4] the test system is U-87 MG. In words: Induction of mitochondrial membrane depolarization in human U87MG cells assessed as change in membrane potential at 30 times Ki after 48 hrs by flow cytometric analysis. The format is functional, U-87MG ATCC. A digest of the protocol: (§1)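 U87MG cells were exposed to compound at 30 times Ki, or to DMSO control, for 12, 24 or 48 h, with CCCP as positive control in each experiment. Collected cells were stained with JC-1 for 30 min at room temperature in the dark, then analysed by flow cytometry: aggregates in FL2, monomers in FL1, gated on forward/side scatter. Read-out was % of cells in the lower-right (depolarized) quadrant; three independent experiments.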

The subject of assay [5] is U-87MG ATCC. Kind of assay: Antiproliferative activity against human U87MG cells assessed as reduction in cell viability at 150 times Ki after 24 hrs by trypan blue exclusion assay.
In assay [6] the test system is U-87MG ATCC. Kind of assay: Antiproliferative activity against human U87MG cells assessed as reduction in cell viability at 30 times Ki after 72 hrs by trypan blue exclusion assay.
Assay [7] relates to U-87 MG. Kind of assay: Induction of mitochondrial membrane depolarization in human U87MG cells assessed as increase in JC-1 monomer formation at 30 times Ki after 12 to 48 hrs by flow cytometric analysis. The format is functional, cell-based. The following applies: U-87MG ATCC. In short, it runs like this: as §1
On the technique in general: In flow cytometry, cells or beads pass a laser one at a time.

In general, Ki refers to the equilibrium dissociation constant of an inhibitor or competing ligand from its target. Low values mean tighter binding, high ones weaker binding. The term inhibition denotes how much of the control response was suppressed. A higher inhibition goes with strong suppression.

Calls of active or inactive are those of the source. No cut-off for these calls is given here.

Translocator protein, sequence (P16257 whole entry, looked up): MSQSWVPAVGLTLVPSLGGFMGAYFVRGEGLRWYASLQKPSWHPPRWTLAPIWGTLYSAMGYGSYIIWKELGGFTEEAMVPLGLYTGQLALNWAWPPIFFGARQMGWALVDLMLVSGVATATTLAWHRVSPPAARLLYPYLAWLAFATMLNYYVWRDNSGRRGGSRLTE

`CCCN(CCC)C(=O)c1cc(-c2ccccc2)on1`: at Translocator protein, the inhibitory constant (Ki) was above 10000 nM.
The molecule `CCCCN(CCCC)C(=O)Cc1nc(-c2ccccc2)no1` displayed a Ki on Translocator protein of 489 nM.
Still for that read-out and setting: next, `CCCN(CCC)C(=O)c1coc(-c2ccccc2)n1`: above 10000 nM.
Regarding `CCCCCN(CCCCC)C(=O)c1coc(-c2ccccc2)n1`, on Translocator protein, the inhibitory constant (Ki) turned out to be 613 nM.
With `CCCN(CCC)C(=O)Cc1coc(-c2ccccc2)n1`, the inhibition in the assay filed under Rattus norvegicus was below 25%. This molecule also yielded a Ki on Translocator protein of 1700 nM.
Molecule `CCCCN(CCCC)C(=O)Cc1nc(-c2ccc(Cl)cc2)no1` had an inhibition constant Ki on Translocator protein of 267 nM.
Regarding `CCCCN(CCCC)C(=O)C(=O)c1c(-c2ccc(Cl)cc2)[nH]c2ccc(Cl)cc12`, the Activity in assay [1] was determined as 76%.
For the molecule `CCCCN(CCCC)C(=O)c1cc(-c2ccccc2)on1`, the inhibition constant (Ki) on Translocator protein amounted to 620 nM.
Take `CCCCCCN(CCCCCC)C(=O)Cc1coc(-c2ccc(Cl)cc2)n1`: the inhibition constant Ki at Translocator protein was 704 nM.
Molecule `CCCCN(CCCC)C(=O)Cc1coc(-c2ccc(F)cc2)n1` came in with an inhibition constant Ki on Translocator protein of 88 nM.
On Translocator protein, `CCCCCN(CCCCC)C(=O)c1cc(-c2ccccc2)no1` came in with an inhibition constant Ki of 379 nM.
Molecule `CCCCN(C)C(=O)c1coc(-c2ccccc2)n1` had a Ki on Translocator protein above 10000 nM.
On Translocator protein, `CCCCCN(CCCCC)C(=O)Cc1cc(-c2ccccc2)on1` gave a Ki of 51 nM. For the same molecule, in assay [1], the Activity stood at 24.8%.
`CCN(Cc1ccccc1)C(=O)c1nc(-c2ccccc2)no1` came in with a Ki on Translocator protein of 4870 nM.
On to `CCCCN(CCCC)C(=O)c1nc(-c2ccccc2)no1`, for which the Ki at Translocator protein worked out at 772 nM.
With `CCCN(CCC)C(=O)Cc1coc(-c2ccc(F)cc2)n1`, on Translocator protein, the Ki worked out at 1630 nM.
For the molecule `CCCCN(CCCC)C(=O)Cc1coc(-c2ccccc2)n1`, in the assay listed under Rattus norvegicus, the inhibition is below 25%. Besides, at Translocator protein, the Ki is 346 nM.
For the molecule `CCCCCCN(CCCCCC)C(=O)c1cc(-c2ccccc2)on1`, the affinity on Translocator protein corresponds to a Ki of 5800 nM.
Molecule `CCCCN(CCCC)C(=O)c1cc(-c2ccccc2)no1` returned a Ki at Translocator protein of 651 nM.
In the assay listed under Rattus norvegicus, `CCCCCCN(CCCCCC)C(=O)Cc1coc(-c2ccccc2)n1` registered an inhibition below 25%. The same molecule gave a Ki at Translocator protein of 151 nM.
Regarding `CCCCCN(CCCCC)C(=O)Cc1coc(-c2ccccc2)n1`, the result with U-87MG ATCC [2], in the assay with U-87MG ATCC [3], in the assay on U-87MG ATCC [5], in the assay on U-87MG ATCC [6] and in the assay with U-87 MG [7] was Active. In addition, the inhibition in the assay listed under Rattus norvegicus is below 25%. The molecule further had a Ki at Translocator protein of 32 nM. In addition, the Activity in [1] stood at 9.3%; in the assay with U-87 MG [4] it was 24%.
Turning to `CCCCCN(CCCCC)C(=O)c1cc(-c2ccccc2)on1`, the inhibition constant Ki on Translocator protein was determined as 382 nM.
On Translocator protein, `CCCCCN(CCCCC)C(=O)Cc1cc(-c2ccccc2)no1` displayed an inhibition constant (Ki) of 257 nM.
On the same count and under the same terms, next, `CCCCCCN(CCCCCC)C(=O)c1nc(-c2ccccc2)no1`: 4190 nM; `CCCCN(CCCC)C(=O)Cc1coc(-c2ccc(C)cc2)n1`: 487 nM; `CCN(CC)C(=O)c1nc(-c2ccccc2)no1`: above 10000 nM.
In the case of `CCCN(CCC)C(=O)c1cc(-c2ccc(Cl)cc2)on1`, at Translocator protein, the inhibition constant Ki was above 10000 nM.
With `CCCN(CCC)C(=O)Cc1coc(-c2ccc(C)cc2)n1`, at Translocator protein, the inhibition constant Ki stood at 2200 nM.
With `CCCCN(CCCC)C(=O)c1coc(-c2ccccc2)n1`, on Translocator protein, the Ki is 3460 nM.
In turn, `CCCCCCN(CCCCCC)C(=O)c1cc(-c2ccc(C)cc2)no1` displayed a Ki on Translocator protein of 2700 nM.
On the same count and under the same terms, next, `CCCN(CCC)C(=O)c1nc(-c2ccccc2)no1`: above 10000 nM; `CCCCCN(CCCCC)C(=O)Cc1nc(-c2ccccc2)no1`: 133 nM.
As for `CCCCCN(CCCCC)C(=O)Cc1coc(-c2ccc(Cl)cc2)n1`, on Translocator protein, the Ki stood at 45 nM. The Activity in assay [1] amounted to 72.6%.
As to `CCN(CC)C(=O)c1coc(-c2ccccc2)n1`, the Ki on Translocator protein is above 10000 nM.
`CCCCCCN(CCCCCC)C(=O)Cc1coc(-c2ccc(F)cc2)n1` returned a Ki at Translocator protein of 157 nM.
On Translocator protein, `CCCCCN(CCCCC)C(=O)Cc1coc(-c2ccc(F)cc2)n1` returned a Ki of 11 nM. Moreover, the Activity in assay [1] is 98%.
For the molecule `CCCN(CCC)C(=O)Cc1coc(-c2ccc(Cl)cc2)n1`, on Translocator protein, the affinity corresponds to a Ki of 942 nM.
`CCN(Cc1ccccc1)C(=O)c1coc(-c2ccccc2)n1` came in with a Ki on Translocator protein of 5490 nM.
Same read-out and setting: then `CCCCCCN(CCCCCC)C(=O)Cc1coc(-c2ccc(C)cc2)n1`, with 877 nM.
For the molecule `CCCCCN(CCCCC)C(=O)c1nc(-c2ccccc2)no1`, the Ki on Translocator protein was determined as 914 nM.
Take `CCCN(CCC)C(=O)Cc1nc(-c2ccc(Cl)cc2)no1`: at Translocator protein, the Ki came out at 3400 nM.
Still for that read-out and setting: then `CCCCCCN(CCCCCC)C(=O)Cc1nc(-c2ccc(Cl)cc2)no1`, with 3200 nM; and `CCCCCCN(CCCCCC)C(=O)c1cc(-c2ccccc2)no1`, with 7000 nM; and `CCCCCCN(CCCCCC)C(=O)c1cc(-c2ccc(Cl)cc2)on1`, with above 10000 nM.
Consider `CCCCCN(CCCCC)C(=O)Cc1nc(-c2ccc(Cl)cc2)no1`, for which the Ki at Translocator protein amounted to 152 nM.
In turn, `CCCCCCN(CCCCCC)C(=O)c1coc(-c2ccccc2)n1` displayed a Ki on Translocator protein of 4600 nM.
`CCCCN(C)C(=O)c1nc(-c2ccccc2)no1` displayed an inhibition constant Ki at Translocator protein above 10000 nM.
With `CCCCCN(CCCCC)C(=O)Cc1coc(-c2ccc(C)cc2)n1`, the affinity at Translocator protein corresponds to a Ki of 68 nM. Besides, the Activity in [1] is on record as 5.3%.
For the molecule `CCCCN(CCCC)C(=O)Cc1coc(-c2ccc(Cl)cc2)n1`, the inhibition constant Ki at Translocator protein came out at 177 nM.
Molecule `CCCCCCN(CCCCCC)C(=O)Cc1nc(-c2ccccc2)no1` displayed a Ki at Translocator protein of 1100 nM.
As to `CCCN(CCC)C(=O)c1cc(-c2ccccc2)no1`, the Ki on Translocator protein was above 10000 nM.
In the case of `CCCN(CCC)C(=O)Cc1nc(-c2ccccc2)no1`, at Translocator protein, the affinity, expressed as Ki, was 4340 nM.

Values taken from ChEMBL document CHEMBL1828580, “Tertiary amides with a five-membered heteroaromatic ring as new probes for the translocator protein” (Eur J Med Chem, 2011).
